Measurements from different studies.
Protocols differ between the studies behind these lines. In brackets after ≈: the same amount, converted by molar mass.

`COc1cc(C(=O)c2cc3c(-c4ccccc4)c(O)ccc3o2)cc(OC)c1OC` gave an IC50 of greater than 50000 nM (CCRF-CEM; cell growth or viability; 72 h).
The IC50 of `N#Cc1ccc(NC(=S)NN=Cc2ccccc2)cc1` is reported as 83 µg/mL (CCRF-CEM; cell growth or viability; 72 h).
The MIC of `COC(=O)c1cc(-c2cccc(NC(=S)Nc3ccc([N+](=O)[O-])cc3)c2)on1` is reported as greater than 64 µg/mL (Mycolicibacterium fortuitum; microbial growth, broth dilution; ATCC6841; 48 h).
`CCOC(=O)c1c(CSc2ccccc2)n(C)c2cc(Br)c(O)c(CN(C)C)c12` has an MIC50 of greater than 37 µM (Cowpox virus; microbial growth).
With `CO[C@H]1/C=C/O[C@@]2(C)Oc3c(C)c(O)c4c(O)c(c(/C=N/N5CCN(C)CC5)c(O)c4c3C2=O)NC(=O)/C(C)=C\C=C\[C@H](C)[C@H](O)[C@@H](C)[C@@H](O)[C@@H](C)[C@H](OC(C)=O)[C@@H]1C` the MIC was 3.1 to 6.2 µg/mL (Mycolicibacterium fortuitum; microbial growth; ATCC6841).
The MIC of `CCOC(=O)c1nnn(-c2cccc(NC(=O)Nc3ccc(Cl)c(Cl)c3)c2)c1C` is reported as greater than 64 µg/mL (Mycolicibacterium fortuitum; microbial growth, broth dilution; ATCC6841; 48 h).
The IC50 of `CC(C(=O)NCc1ccccc1)c1cccc(C(OC(=O)NCc2ccccc2)c2ccccc2)c1` (stereo not drawn) is reported as 2700 nM (CCRF-CEM; cell growth or viability; 72 h).
The IC50 of `N.N.[Cl][Pt][Cl]` is reported as 5730 nM (184B5; cell growth or viability).
`CO[C@H]1/C=C/O[C@@]2(C)Oc3c(C)c(O)c4c(O)c(c(/C=N/N5CCN(C)CC5)c(O)c4c3C2=O)NC(=O)/C(C)=C\C=C\[C@H](C)[C@H](O)[C@@H](C)[C@@H](O)[C@@H](C)[C@H](OC(C)=O)[C@@H]1C` gave an MIC of less than 0.78 µM (Mycobacterium marinum; microbial growth; 5 days).
With `Nc1nc(O)c2ncn(COC(CO)CO)c2n1` the MIC50 was greater than 100 µM (Cowpox virus; microbial growth).
`CC(C(=O)N1CCCC1)c1cccc(C(OC(=O)N2CCCC2)c2ccccc2)c1` (stereo not drawn) has an IC50 of 42000 nM (CCRF-CEM; cell growth or viability; 72 h).
`COC(=O)c1cc(-c2cccc(NC(=S)Nc3ccccc3Cl)c2)on1` gave an MIC of greater than 64 µg/mL (Mycolicibacterium fortuitum; microbial growth, broth dilution; ATCC6841; 48 h).
`NCC(=O)Nc1ccc(-n2nc(C(F)(F)F)cc2-c2ccc3c(ccc4ccccc43)c2)cc1` gave an IC90 of 2240 nM (Human immunodeficiency virus 1; viral replication, inhibitor; human PBMC; clinical isolate).
For `CC(C)CN(C[C@@H](O)[C@H](Cc1ccccc1)NC(=O)O[C@H]1CO[C@H]2OCC[C@H]21)S(=O)(=O)c1ccc(N)cc1`, the IC50 was 3.2 nM (Human immunodeficiency virus 1; viral replication; MT4).
`COC(=O)c1cc(-c2cccc(NC(=S)Nc3cccc(Br)c3)c2)on1` has an MIC of greater than 64 µg/mL (Mycolicibacterium fortuitum; microbial growth, broth dilution; ATCC6841; 48 h).
For `N#Cc1ccc(NC(=S)NN=Cc2ccc(O)cc2)cc1`, the IC50 was 107 µg/mL (CCRF-CEM; cell growth or viability; 72 h).
The MIC of `COC(=O)c1cc(-c2cccc(NC(=S)Nc3ccc(C#N)cc3)c2)on1` is reported as 64 µg/mL (Mycolicibacterium fortuitum; microbial growth, broth dilution; ATCC6841; 48 h).
With `Nc1ccn(C[C@@H](CO)OCP(=O)(O)O)c(=O)n1` the MIC50 was 22 µM (≈ 6.14 µg/mL) (Cowpox virus; microbial growth).
